24 compounds from ChEMBL document CHEMBL1123612, “Studies on histamine H2 receptor antagonists. 2. Synthesis and pharmacological activities of N-sulfamoyl and N-sulfonyl amidine derivatives” (1987) can be followed below.

Assay [1] relates to Canis familiaris. As to the kind of experiment: (§1) Reduction in gastric acid secretion under histamine[160 ug/(kg h)] stimulation in anesthetized dogs after intravenous administration. Type of assay: functional. Conditions: Canis lupus familiaris, Stomach. A digest of the protocol:
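Fasted (24 h) mongrel dogs, 8-10 kg, anesthetized with iv pentobarbital (30 mg/kg). Gastric juice acidity titrated with 0.05 N NaOH. Percent inhibition per dose taken from predrug acid output versus minimum output, usually reached within 45 min of dosing. ED50 read from semilog plot of inhibition against dose; two to four dogs per compound.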

The target of assay [2] is Histamine H2 receptor (Cavia porcellus) (UniProt P47747). As to the kind of experiment: Histamine H2 receptor antagonist activity (chronotropic response to histamine) in guinea pig right atrium. Type of assay: functional, tissue-based. Conditions: Cardiac atrium. A digest of the protocol:
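Spontaneously beating atrium; rate recorded via force-displacement transducer. Test compound added 10 min before histamine (5 × 10⁻⁶ M), three to four concentrations per compound. Percent inhibition of the histamine-induced rate increase plotted against log concentration; 50% inhibitory dose read from the dose-response curve (means ± SE).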

Assay [3] deals with Canis familiaris. The assay is described as §1. To be noted: Canis lupus familiaris, Stomach.

Sequence of Histamine H2 receptor (Cavia porcellus) (P47747 whole entry): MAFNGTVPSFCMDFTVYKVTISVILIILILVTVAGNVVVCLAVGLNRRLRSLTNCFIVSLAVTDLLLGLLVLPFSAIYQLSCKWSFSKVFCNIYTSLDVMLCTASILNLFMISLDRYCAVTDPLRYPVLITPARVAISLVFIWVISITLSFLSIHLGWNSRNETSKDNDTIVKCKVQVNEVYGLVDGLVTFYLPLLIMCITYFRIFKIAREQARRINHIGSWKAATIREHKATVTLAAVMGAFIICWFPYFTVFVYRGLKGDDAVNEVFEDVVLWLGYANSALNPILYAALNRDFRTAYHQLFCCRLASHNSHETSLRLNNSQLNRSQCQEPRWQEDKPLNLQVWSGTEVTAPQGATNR

On to `CNS(=O)(=O)NC(=N)CCSCc1csc(N=C(N)N)n1`, for which the ED50 in assay [1] came out at 0.0366 mg/kg; in assay [2] it was 860 nM.
`CN(C)Nc1nc(CSCCC(=N)NS(N)(=O)=O)cs1`: the ED50 in assay [2] was more than 100000 nM.
In the case of `CS(=O)(=O)NC(=N)CCSCc1csc(N=C(N)N)n1`, the ED50 in assay [2] was 510 nM.
On to `N=C(N)Nc1nc(CSCCC(=N)NS(=O)(=O)NCc2ccccc2)cs1`, for which the ED50 in assay [1] was 0.0396 mg/kg; in assay [2] it was 1100 nM.
`Cc1[nH]cnc1CSCCC(=N)NS(N)(=O)=O` registered an ED50 in assay [2] of more than 100000 nM.
In assay [2], `N=C(N)Nc1nc(CSCCC(=N)NNS(=O)(=O)c2ccccc2)cs1` showed an ED50 of 8300 nM.
For the compound `N=C(N)Nc1nc(CCCCC(=N)NS(=O)(=O)NC2CCCCC2)cs1`, the ED50 in assay [2] is 1300 nM.
As to `C/N=C(\N)Nc1nc(CSCCC(=N)NS(N)(=O)=O)cs1`, the ED50 in assay [1] was 0.0518 mg/kg; in assay [2] it was 480 nM.
For the compound `CCS(=O)(=O)NC(=N)CCCCc1csc(N=C(N)N)n1`, the ED50 in assay [1] worked out at 0.0244 mg/kg; in assay [2], 600 nM.
In the case of `N=C(N)Nc1nc(CSCCC(=N)NS(N)(=O)=O)no1`, the ED50 in assay [2] was more than 100000 nM.
As for `N=C(N)Nc1nc(CCCCC(=N)NS(=O)(=O)c2ccccc2)cs1`, the ED50 stood at 0.0194 mg/kg in assay [1] and 580 nM in assay [2].
Take `N=C(N)Nc1nc(CSCCC(=N)NS(=O)(=O)c2ccccc2)cs1`: the ED50 in assay [1] came out at 0.0568 mg/kg; in assay [2] it was 700 nM.
Regarding `NC(N)=Nc1nc(CSCC/C(N)=N/S(N)(=O)=O)cs1` [FAMOTIDINE], the ED50 was found to be 0.0087 mg/kg in assay [1] and 270 nM in assay [2].
`N=C(N)Nc1nc(CCCCC(=N)NS(N)(=O)=O)cs1`: the ED50 in assay [1] was found to be 0.0089 mg/kg; in assay [2], 230 nM.
The matching figures for `N=C(N)Nc1nc(CSCCC(=N)NS(=O)(=O)c2ccc(N)cc2)cs1`: 0.03 mg/kg and 450 nM.
The matching figures for `N=C(N)Nc1nc(CCCCC(=N)NS(=O)(=O)c2ccc(N)cc2)cs1`: 0.0101 mg/kg and 350 nM.
`N=C(CCSCc1ccccn1)NS(N)(=O)=O` showed an ED50 in assay [2] of more than 100000 nM.
Turning to `CCCNS(=O)(=O)NC(=N)CCCCc1csc(N=C(N)N)n1`, the ED50 in assay [1] stood at 0.0266 mg/kg; in assay [2], 560 nM.
The matching figures for `CN(C)S(=O)(=O)NC(=N)CCSCc1csc(N=C(N)N)n1.O=C(O)/C=C\C(=O)O`: 0.277 mg/kg and 1400 nM.
In assay [2], `N=C(CCCOc1cccc(CN2CCCCC2)c1)NS(N)(=O)=O` gave an ED50 of 1400 nM.
Still for that read-out and setting: the same measure for `N=C(N)Nc1nc(C[S+]([O-])CCC(=N)NS(N)(=O)=O)cs1` (configuration not stated): 73000 nM; for `CN(C)Cc1ccc(CSCCC(=N)NS(N)(=O)=O)o1`: 17000 nM.
`N=C(N)Nc1nc(CCCCC(=N)NNS(=O)(=O)c2ccccc2)cs1` gave an ED50 in assay [2] of 23000 nM.
Regarding `CN/C(=N\CCSCc1nc[nH]c1C)NC#N` [CIMETIDINE], the figures for the ED50 in assay [3] and in assay [2] were 0.33 mg/kg and 2700 nM, respectively.
